pIC50: −log10 of the molar value.
Assays:
[1] = test system: CWR22R; experiment: Antiproliferative activity against human 22Rv1 cells after 96 hrs by Oncotest monolayer assay; type: functional, cell-based; conditions: for pIC50: Homo sapiens, 22Rv1, 96 h, read-out: IC50; for IC50: cwr22r
How it was run: (§1)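 Cells from exponential-phase cultures seeded at 8000-12,000 cells/well, left 24 h to recover, then given compound at 10 concentrations in half-log steps up to 100 µM, in triplicate. After 96 h total exposure, wells were PBS-washed and stained with 7 µg/ml propidium iodide plus 0.1% Triton X-100 for 1-2 h at room temperature. Fluorescence (ex 530/em 620 nm) was read. Absolute IC50 was obtained by non-linear regression.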

[2] = biological target: T1, Androgen receptor (Homo sapiens, UniProt P10275); experiment: Antagonist activity against androgen receptor (unknown origin); conditions: for pIC50: read-out: IC50
T1 sequence (P10275 whole entry): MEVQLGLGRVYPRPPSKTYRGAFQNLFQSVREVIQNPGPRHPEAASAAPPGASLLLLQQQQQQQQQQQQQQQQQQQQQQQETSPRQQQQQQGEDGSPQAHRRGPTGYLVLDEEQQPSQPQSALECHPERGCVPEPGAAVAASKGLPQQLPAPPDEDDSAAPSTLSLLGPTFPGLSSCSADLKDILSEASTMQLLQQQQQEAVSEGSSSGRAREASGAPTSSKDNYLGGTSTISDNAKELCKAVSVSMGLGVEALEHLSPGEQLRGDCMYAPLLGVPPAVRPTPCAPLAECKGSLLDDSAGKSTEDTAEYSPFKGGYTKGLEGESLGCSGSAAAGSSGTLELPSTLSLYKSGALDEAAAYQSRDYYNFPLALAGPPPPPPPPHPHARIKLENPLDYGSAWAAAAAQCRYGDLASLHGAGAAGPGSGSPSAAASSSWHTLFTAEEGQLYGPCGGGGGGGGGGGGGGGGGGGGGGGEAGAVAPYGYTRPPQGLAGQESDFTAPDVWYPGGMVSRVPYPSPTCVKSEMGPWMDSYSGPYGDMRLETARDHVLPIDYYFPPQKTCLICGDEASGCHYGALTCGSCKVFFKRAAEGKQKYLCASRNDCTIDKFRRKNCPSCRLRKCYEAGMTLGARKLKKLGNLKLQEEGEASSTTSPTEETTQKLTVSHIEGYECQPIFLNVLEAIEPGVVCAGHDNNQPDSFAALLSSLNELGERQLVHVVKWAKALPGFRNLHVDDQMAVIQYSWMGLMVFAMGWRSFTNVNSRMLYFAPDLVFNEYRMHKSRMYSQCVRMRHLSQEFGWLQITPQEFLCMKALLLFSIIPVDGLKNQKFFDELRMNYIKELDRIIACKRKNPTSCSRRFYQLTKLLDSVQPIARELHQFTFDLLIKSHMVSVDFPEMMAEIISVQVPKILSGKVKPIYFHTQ

[3] = test system: MCF7; experiment: Antiproliferative activity against human MCF7 cells after 96 hrs by Oncotest monolayer assay; type: functional, cell-based; conditions: for pIC50: Homo sapiens, MCF7, 96 h, read-out: IC50; for IC50: mcf7; how it was run: as §1
[4] = test system: CWR22R; experiment: Potency index, ratio IC50 of bicalutamide to IC50 of compound for antiproliferative activity against human 22Rv1 cells; type: functional
[5] = test system: CWR22R; experiment: Potency index, ratio IC50 of enzalutamide to IC50 of compound for antiproliferative activity against human 22Rv1 cells; type: functional

| Structure (SMILES) | pIC50 [1] | IC50 [2] | pIC50 [3] | IC50 [1] | IC50 [3] | further results |
| --- | --- | --- | --- | --- | --- | --- |
| Cc1cc(=O)oc2cc(OCC(=O)c3ccc4ccccc4c3)ccc12 | < 4.00 | Not Active | < 4.00 |  |  |  |
| Cc1cc(=O)oc2cc(OCC(=O)c3ccccc3)ccc12 | < 4.00 | Not Active | < 4.00 |  |  |  |
| Cc1ccc(C(=O)COc2ccc3c(C)cc(=O)oc3c2)cc1 | < 4.00 | Not Active | < 4.00 |  |  |  |
| CNC(=O)c1ccc(N2C(=S)N(c3ccc(C#N)c(C(F)(F)F)c3)C(=O)C2(C)C)cc1F [ENZALUTAMIDE] | 4.50 |  |  |  |  |  |
| O=C(COc1ccc2c(C(F)(F)F)cc(=O)oc2c1)c1ccccc1 |  | Not Active |  | Not Active | Not Active |  |
| COc1cccc(C(=O)COc2ccc3c(C(F)(F)F)cc(=O)oc3c2)c1 |  | Not Active |  | Not Active | Not Active |  |
| O=C(COc1ccc2c(C(F)(F)F)cc(=O)oc2c1)c1ccc2ccccc2c1 |  | Not Active |  | Not Active | Not Active |  |
| CC(C)(C)c1ccc(C(=O)COc2ccc3c(C(F)(F)F)cc(=O)oc3c2)cc1 |  | Not Active |  | Not Active | Not Active |  |
| Cc1cc(=O)oc2cc(OC(C)C(=O)c3ccccc3)ccc12 (configuration not stated) |  |  |  |  |  | pIC50 [2]: 5.29 |
| N#Cc1ccc(C(=O)COc2ccc3c(C(F)(F)F)cc(=O)oc3c2)cc1 |  | Not Active |  | Not Active | Not Active |  |
| O=C(COc1ccc2c(C(F)(F)F)cc(=O)oc2c1)c1ccc(F)cc1 |  | Not Active |  | Not Active | Not Active |  |
| Cc1cc(=O)oc2cc(OCC(=O)C(C)(C)C)ccc12 |  |  |  |  |  | pIC50 [2]: 5.42 |
| Cc1cc(=O)oc2cc(OCC(=O)c3cccc(C(F)(F)F)c3)ccc12 | < 4.00 | Not Active | 4.42 |  |  |  |
| O=C(COc1ccc2c(C(F)(F)F)cc(=O)oc2c1)c1ccc(OC(F)(F)F)cc1 |  | Not Active |  | Not Active | Not Active |  |
| O=C(COc1ccc2c(C(F)(F)F)cc(=O)oc2c1)c1ccc(C(F)(F)F)cc1 |  | Not Active |  | Not Active | Not Active |  |
| COc1ccc(C(=O)COc2ccc3c(C)cc(=O)oc3c2)cc1 | < 4.00 | Not Active | < 4.00 |  |  |  |
| O=C(COc1ccc2c(C(F)(F)F)cc(=O)oc2c1)c1ccc2c(c1)OCCCO2 |  | Not Active |  | Not Active | Not Active |  |

| Structure (SMILES) | pIC50 [1] | IC50 [2] | pIC50 [3] | IC50 [1] | IC50 [3] | further results |
| --- | --- | --- | --- | --- | --- | --- |
| CCOC(=O)C(CC)Oc1ccc2c(C)cc(=O)oc2c1 (configuration not stated) |  |  |  |  |  | pIC50 [2]: 5.30 |
| O=C(COc1ccc2c(C(F)(F)F)cc(=O)oc2c1)c1ccccc1C(F)(F)F |  | Not Active |  | Not Active | Not Active |  |
| Cc1cc(=O)oc2cc(OCC(=O)c3ccccc3C(F)(F)F)ccc12 | 4.69 |  | 4.36 |  |  | Ratio IC50 [4]: 2 |
| O=C(COc1ccc2c(C(F)(F)F)cc(=O)oc2c1)c1cccc(C(F)(F)F)c1 |  | Not Active |  | Not Active | Not Active |  |
| Cc1cc(=O)oc2cc(OCC(=O)c3ccc(C#N)cc3)ccc12 | < 4.00 | Not Active | < 4.00 |  |  |  |
| COc1cccc(C(=O)COc2ccc3c(C)cc(=O)oc3c2)c1 | 5.08 |  | 5.66 |  |  |  |
| CC(O)(CS(=O)(=O)c1ccc(F)cc1)C(=O)Nc1ccc(C#N)c(C(F)(F)F)c1 (configuration not stated) [BICALUTAMIDE] | 4.33 |  |  |  |  |  |
| Cc1ccc(C(=O)COc2ccc3c(C(F)(F)F)cc(=O)oc3c2)cc1 |  | Not Active |  | Not Active | Not Active |  |
| Cc1cc(=O)oc2cc(OCC(=O)c3ccc(C(C)(C)C)cc3)ccc12 | 4.65 |  | 4.68 |  |  | Ratio IC50 [4]: 2 |
| CC(C)(C)C(=O)COc1ccc2c(C(F)(F)F)cc(=O)oc2c1 |  | Not Active |  | Not Active | Not Active |  |
| Cc1cc(=O)oc2cc(OCC(=O)c3ccc(OC(F)(F)F)cc3)ccc12 | < 4.00 | Not Active | < 4.00 |  |  |  |
| COc1ccc(C(=O)COc2ccc3c(C(F)(F)F)cc(=O)oc3c2)cc1 |  | Not Active |  | Not Active | Not Active |  |
| Cc1cc(=O)oc2cc(OCC(=O)c3ccc(F)cc3)ccc12 | < 4.00 | Not Active | < 4.00 |  |  |  |
| Cc1cc(=O)oc2cc(OCC(=O)c3ccc4c(c3)OCCCO4)ccc12 | < 4.00 | Not Active | < 4.00 |  |  |  |
| O=C(COc1ccc2c(C(F)(F)F)cc(=O)oc2c1)c1cc(C(F)(F)F)cc(C(F)(F)F)c1 |  | Not Active |  | Not Active | Not Active |  |
| Cc1cc(=O)oc2cc(OCC(=O)c3cc(C(F)(F)F)cc(C(F)(F)F)c3)ccc12 | 6.03 |  | 6.33 |  |  | Ratio IC50 [5]: > 30; Ratio IC50 [4]: 50 |
| Cc1cc(=O)oc2cc(OCC(=O)c3ccc(C(F)(F)F)cc3)ccc12 | < 4.00 | Not Active | < 4.00 |  |  |  |

— ChEMBL document CHEMBL3784967, “7-Substituted umbelliferone derivatives as androgen receptor antagonists for the potential treatment of prostate and breast cancer” (Bioorg Med Chem Lett, 2016)
